Bioassay records as filed in PubChem BioAssay.
Shown are actives, neighbours in structure and some others; about 3.3% of the full set was active somewhere.
5HT1E ag = 5-HT1E receptor agonists, primary screen, cell-based, HTS; activation, % at 6 µM; 5-hydroxytryptamine receptor 1E (Homo sapiens), P28566; CHO 5-HT1E Ga15 NFAT-bla reporter, FRET; 0% DMSO wells, 100% control agonist wells; 0.69% of 65,000 active; AID 574, 2007;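 active = activation above a set limit, the screen-wide mean activation plus 3 SD, cut at about 8.5% in these data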;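 note: 100% = positive control agonist at 1 µM giving full maximal response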
Target sequence (P28566 whole entry, looked up): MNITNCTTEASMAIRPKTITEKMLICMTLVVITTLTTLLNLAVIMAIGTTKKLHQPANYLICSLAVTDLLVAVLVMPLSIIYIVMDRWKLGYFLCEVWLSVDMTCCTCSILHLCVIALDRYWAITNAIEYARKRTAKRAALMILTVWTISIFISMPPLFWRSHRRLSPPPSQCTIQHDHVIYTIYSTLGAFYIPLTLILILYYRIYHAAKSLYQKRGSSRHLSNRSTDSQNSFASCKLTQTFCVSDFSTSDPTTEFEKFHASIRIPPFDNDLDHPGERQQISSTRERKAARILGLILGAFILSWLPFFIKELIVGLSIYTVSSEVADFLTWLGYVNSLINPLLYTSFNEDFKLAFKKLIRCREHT
5HT1a ag = human 5-HT1a receptor agonists, primary screen, cell-based, CHO, Ga15 NFAT-bla reporter; 5-hydroxytryptamine receptor 1A (Homo sapiens), P08908; CHO 5-HT1a Ga15 NFAT-bla reporter, FRET ratio; 0% basal, 100% maximal reference agonist; activation, % at 10 µM; 0.56% of 65,000 active; AID 567, 2006;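 active = activation above the screen-wide mean activation plus 3 SD, cut at about 19% in these data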;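 note: 0% = DMSO wells and 100% = 5-CT at EC100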
HTR1E antagonist = 5-HT1E receptor antagonists, primary screen, cell-based, HTS; 5-hydroxytryptamine receptor 1E (Homo sapiens), P28566; CHO 5-HT1E Ga15 NFAT-bla reporter, FRET, antagonist; inhibition, % at 6 µM; 0.99% of 65,000 active; AID 571, 2007;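 active = inhibition above a set limit, the mean inhibition across every tested compound plus 3 SD, cut at about 29% in these data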;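 note: signal is the 460 over 535 nm emission ratio of beta-lactamase substrate; 0% = agonist plus DMSO wells and 100% = wells without agonist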
5-HT1A blocker = human 5-HT1a receptor antagonists, primary screen, cell-based, CHO, Ga15 NFAT-bla reporter; inhibition, % at 10 µM; 0.68% of 62,000 active; CHO 5-HT1a Ga15 NFAT-bla reporter, antagonist mode;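 active = inhibition above the mean of all tested compounds plus 3 SD, cut at about 43% in these data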;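 note: receptor stimulated by 5-CT agonist at 100 nM near EC80; beta-lactamase reporter measured by ratiometric fluorescence of a cleavable substrate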
HEK293 NFkB inh = inhibitors of PMA/ionomycin-induced NF-kB reporter, primary screen, antigen receptor NF-kB inhibitor project, cell-based, HEK-293 luciferase reporter, luminescence; HEK-293 NF-kB luciferase reporter; inhibition, % at 3 µM; 0.21% of 62,000 active; AID 465, 2006;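 active = inhibition above the mean of all tested compounds plus 3 SD, cut at about 40% in these data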;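 note: 0% = stimulated DMSO wells and 100% = 10 µM reference inhibitor 5653914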
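Timing: 1 h pretreatment, 16 h stimulation, 37 °C; system: HEK-293 cells with stable firefly luciferase reporter driven by four HIV NF-kB elements; doses: 3 µM once, 0.30% DMSO; measured by: luciferase luminescence; control set: DMSO and 10 µM reference inhibitor; repeats: single test; reagent: PMA plus ionomycin mix as NF-kB-activating stimulus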
Jurkat tox 60K = cytotoxicity toward Jurkat T cells, primary screen, cytotoxicity control, cell-based, Jurkat E6.1, 60K MLSMR library; Jurkat E6.1 viability, ATP luminescence, 48 h; inhibition, % at 4 µM; 1.2% of 56,000 active; AID 463, 2006;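 active = inhibition above the mean inhibition of all tested compounds plus 3 SD, cut at about 28% in these data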
Active calls of the source: *; / = not tested or not shown.

SMILES | 5HT1E ag | 5HT1a ag | HTR1E antagonist | 5-HT1A blocker | HEK293 NFkB inh | Jurkat tox 60K
O=C(c1cccc(F)c1)N1CCN(c2cccc(Cl)c2)CC1 | 0.3 | -3.1 | 0.0 | 11.7 | 2.2 | 79.5*
COC(=O)c1ccc2c(c1)N(Cc1nc(-c3ccc(Cl)cc3)oc1C)C(=O)C1CCCN21 (stereo not drawn) | -0.3 | -1.1 | 0.9 | 7.6 | 20.7 | 2.6
CC(=O)N1c2ccccc2N(Cc2ccc(C)cc2C)C(=O)C1(C)C | 1.1 | 0.1 | 18.3 | 21.4 | 16.3 | 95.1*
CC(=O)C1=C(C)NC(C)=C(C(C)=O)C1c1ccc(-c2ccccc2Cl)o1 | -0.6 | -0.5 | 13.6 | 42.2 | 0.5 | 5.7
O=C(Nc1nnc(-c2cccs2)o1)c1cccc(F)c1 | 0.7 | -0.5 | -17.8 | -1.1 | -7.5 | 74.6*
CCCOc1ccc2nc(NC(=O)OC)[nH]c2c1 | -0.1 | -1.5 | 73.2* | / | / | /
O=C(CSc1nnc(-c2cccs2)n1-c1ccccc1)N1CCc2ccccc21 | 0.5 | 1.9 | 2.3 | -3.5 | -2.9 | -5.7
Cc1ccc(-c2nnc3n2N=C(c2ccccc2)CS3)cc1 | 1.0 | -0.5 | 45.3* | 4.6 | -5.2 | 9.6
Cc1c(NS(=O)(=O)c2cccc3nsnc23)c(=O)n(-c2ccccc2)n1C | -0.4 | 0.9 | -4.6 | / | / | /
COc1cc(NS(=O)(=O)c2ccc(Br)cc2)c(OC)cc1NC(=O)c1ccco1 | 0.7 | 2.9 | 5.9 | 7.8 | 11.3 | -2.6
c1ccc(OCCCCn2cnc3ccccc32)cc1 | -0.3 | -2.0 | 9.9 | 15.6 | 2.5 | 32.6*
Cc1onc(-c2ccccc2Cl)c1C(=O)N1CCN(c2ccccc2)CC1 | 0.0 | 1.1 | -4.8 | 1.5 | 2.9 | 0.0
Cc1cc(S(=O)(=O)Nc2ccccc2C)ccc1F | -0.4 | -1.5 | 7.6 | 4.2 | 9.0 | 0.6
C=CCn1c2ccccc2c2nnc(SCc3ccc4nonc4c3)nc21 | -0.1 | 1.5 | 12.6 | -8.8 | 13.8 | 4.4
CCOc1ccc2nc(-c3ccccc3)[nH]c2c1 | -0.8 | 0.9 | 10.7 | 20.5 | -31.8 | 76.1*
O=C(CCCNS(=O)(=O)c1cccs1)N1CCN(c2cccc(Cl)c2)CC1 | -0.6 | 2.1 | 0.8 | -3.3 | 10.4 | /
Cc1cc(C)n2nc(SCC(=O)c3ccccc3)nc2n1 | 2.1 | -0.9 | 4.1 | 5.4 | -2.5 | 6.3
Clc1ccc(CSc2nnc(-c3ccccn3)n2Cc2ccco2)c(Cl)c1 | -0.6 | -3.7 | 5.3 | 19.3 | 18.3 | /
CC(C)CC(c1nnnn1Cc1ccco1)N1CCN(c2cccc(Cl)c2)CC1 (stereo not drawn) | -1.7 | 5.4 | 12.8 | 45.8* | 9.3 | 4.1
COc1ccccc1N1CCN(c2cc(N3CCCC3)nc(C)n2)CC1 | 0.1 | -0.4 | 2.3 | 7.4 | 13.1 | 6.8
COc1ccccc1N1CCN(C/C(O)=C(\C#N)c2nc(-c3ccccc3)cs2)CC1 | 10.1* | 1.3 | 3.3 | 10.2 | 10.2 | 0.2
CCOC(=O)c1sc2c(c1C)C(c1cccs1)C1=C(CCCC1=O)N2 (stereo not drawn) | 5.8 | 22.2* | 5.7 | -3.9 | 0.7 | -1.1
Clc1ccc(-c2nc3nc4ccccc4nc3n2Cc2ccco2)cc1 | 0.2 | -3.1 | 13.9 | 21.7 | -34.1 | 0.5
CCCCC(=O)Nc1ccc(NC(=O)c2ccc3c(c2)OCO3)cc1OC | 0.3 | -1.1 | -1.5 | -14.2 | -12.8 | -1.9
Cc1[nH]c2ccc(C(=O)OCCN(C)C)cc2c1C | 30.9* | 0.4 | -6.5 | -10.6 | 4.3 | 0.8
SMILES | 5HT1E ag | 5HT1a ag | HTR1E antagonist | 5-HT1A blocker | HEK293 NFkB inh | Jurkat tox 60K
O=C(O)CCCNS(=O)(=O)c1cccs1 | -1.1 | 20.3* | 10.8 | 6.9 | 11.9 | 12.7
Cc1c(C)[n+](=O)c2c(n1[O-])CCC2 | -0.3 | 1.2 | -1.1 | / | / | /
Cc1csc(NC(=O)c2sc3nc(-c4cccs4)ccc3c2N)n1 | 0.9 | -0.1 | 4.7 | 13.0 | 54.3* | -7.0
Cc1cc2c(c(=O)n1C)C(Cc1ccccc1)C(C#N)=C(N)O2 (stereo not drawn) | 0.1 | 0.8 | 3.1 | 19.1 | 1.5 | -6.2
CCCCS(=O)(=O)/C=C\C1C2C=CC(C2)C1S(=O)(=O)CCCC (stereo not drawn) | -0.4 | -2.1 | 6.0 | 2.1 | 21.9 | 6.0
CCCCN(C)S(=O)(=O)c1ccc(C(=O)Nc2nnc(-c3cccs3)o2)cc1 | -0.3 | 1.4 | -10.3 | 7.0 | 14.0 | 28.3*
O=C(CN1C(=O)CNC1=O)Nc1cccc(C(F)(F)F)c1 | 1.3 | -1.4 | 0.9 | 2.1 | 16.3 | -4.9
Cc1nnc2n1N=CC=C(c1ccccc1)S2 | -0.2 | 0.4 | 30.4* | 9.3 | 1.8 | 7.1
CC(=O)Nc1ccccc1NC(=O)CN(C)S(=O)(=O)c1ccc(C)cc1 | 0.8 | -2.0 | -6.8 | 0.1 | 12.2 | -8.0
CCCCN(CC)S(=O)(=O)c1ccc(C(=O)Nc2nnc(CSC)o2)cc1 | 0.0 | -1.1 | -5.6 | 8.3 | 9.9 | 88.3*
CCOC(=O)N1CCN(C(=O)C(NC(=O)c2ccc(CC)cc2)C(C)C)CC1 (stereo not drawn) | 0.1 | -0.1 | -3.9 | -3.8 | -3.4 | -3.2
CC(=O)Nc1ccc(S(=O)(=O)N2CCC(n3cnc4cc(F)ccc43)CC2)cc1 | 0.4 | -2.9 | -3.5 | 14.0 | 13.1 | 9.3
CN(C)CCCN1c2ccccc2Sc2ccc(C(F)(F)F)cc21 | 11.7* | 1.8 | 17.2 | / | / | /
COCC(C)NC(=O)NC1(C(F)(F)F)Oc2ccc(Cl)cc2O1 (stereo not drawn) | 0.6 | -1.7 | 4.8 | 7.9 | 19.9 | /
CC(=O)c1sc(NC(=O)C=C(C)C)nc1C | -0.3 | 1.6 | -9.3 | -9.7 | 2.9 | -4.5
CCOc1ccc(NC(=O)CCN2CCN(c3ccccc3OC)CC2)cc1 | 1.4 | 0.7 | 1.6 | 99.6* | 13.9 | -3.4
Cc1nc(SCC#N)c2c(C)c(C)sc2n1 | 2.3 | 1.4 | 34.7* | 18.6 | 17.5 | 4.5
c1cc2c(cc1C1=Nn3c(nnc3C3CCCCC3)SC1)OCO2 | -2.1 | 0.8 | 31.5* | / | / | /
Clc1ccccc1CNc1ncnc2nc[nH]c12 | 0.9 | 47.2* | -10.4 | 3.1 | 4.3 | 1.3
O=C(NCc1ccc2c(c1)OCO2)C1CCN(Cc2cnn(-c3ccccc3)c2-n2cccc2)CC1 | 12.3* | 0.2 | 0.0 | -3.8 | 17.7 | /
CCN1CCN(c2nc3c(c(=O)[nH]c(=O)n3C)n2CCCSc2ncccn2)CC1 | -0.1 | 61.6* | 0.3 | -6.1 | 9.5 | -8.1
